Experiments:
[1] = tested on: Cricetinae gen. sp.; test: Inhibition of HNE-induced lung hemorrhage in hamsters after oral administration followed by intratracheal instillation of HNE (10 U/lung); format: functional
In short: (§1)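 Hamsters (n = 6-10) were dosed orally 1 h before intratracheal instillation of HNE (10 U/lung). The read-out was inhibition of the HNE-induced lung hemorrhage.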

[2] = tested on: Cricetinae gen. sp.; test: (§2) Inhibition of HNE-induced lung hemorrhage in hamsters after oral administration of 30 mg/kg followed by intratracheal instillation of HNE (10 U/lung); format: functional; in short: as §1
[3] = biological target: T1, Neutrophil elastase (Homo sapiens, UniProt P08246); test: Binding constant derived from inhibition of elastase catalyzed hydrolysis of synthetic substrate
T1 sequence (P08246 whole entry): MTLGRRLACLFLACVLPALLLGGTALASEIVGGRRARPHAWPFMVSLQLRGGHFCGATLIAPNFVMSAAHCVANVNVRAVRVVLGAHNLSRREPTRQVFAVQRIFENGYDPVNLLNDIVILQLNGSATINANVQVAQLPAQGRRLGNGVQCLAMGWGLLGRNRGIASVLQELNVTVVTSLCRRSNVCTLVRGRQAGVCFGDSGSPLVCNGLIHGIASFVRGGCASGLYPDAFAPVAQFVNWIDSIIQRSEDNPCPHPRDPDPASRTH

[4] = tested on: Cricetinae gen. sp.; test: as §2; format: functional, Cricetulus griseus; in short: as §1

| SMILES | ED50 [1] | inhibition in vivo at 30 mg/kg [2] | also measured |
| --- | --- | --- | --- |
| CC(C)[C@H](NC(=O)Cn1c(-c2ccc(F)cc2)ncc(N)c1=O)C(=O)c1nnc(C(C)(C)c2ccccc2)o1 | 10 mg/kg |  |  |
| CC(C)[C@H](NC(=O)C1Cc2ccccc2CN1C(=O)c1c[nH]cn1)C(=O)c1nnc(C(C)(C)C)o1 (stereo not given in full) |  | 29% | Ki [3]: 309 nM |
| CC(C)[C@H](NC(=O)Cn1c(-c2ccc(F)cc2)ncc(N)c1=O)C(=O)c1nnc(-c2cccnc2)o1 |  | 0% |  |
| CC(C)[C@H](NC(=O)CN1C(=O)N[C@H](C(C)C)C1=O)C(=O)c1nnc(C(C)(C)C)o1 |  | 0% |  |
| CC(C)[C@H](NC(=O)Cn1c(-c2ccccc2)nccc1=O)C(=O)c1nnc(C(C)(C)C)o1 | 4 mg/kg |  |  |
| CC(C)C[C@@H]1NC(=O)N(CC(=O)N[C@H](C(=O)c2nnc(C(C)(C)C)o2)C(C)C)C1=O |  | 0% |  |
| CC(C)[C@H](NC(=O)Cn1c(-c2cccnc2)ncc(N)c1=O)C(=O)c1nnc(C(C)(C)C)o1 |  | 6% |  |
| CC(C)[C@H](NC(=O)Cn1c(-c2ccccc2)ncc(N)c1=O)C(=O)c1nnc(C2(C)CC2)o1 |  |  | ED50 [2]: 11 mg/kg |
| CC(C)C(NC(=O)Cn1c(-c2ccc(F)cc2)ncc(N)c1=O)C(=O)C(F)(F)F (stereo not given) | 7.5 mg/kg |  |  |
| Cc1nnc(C(=O)[C@@H](NC(=O)Cn2c(-c3ccc(F)cc3)ncc(N)c2=O)C(C)C)o1 |  | 47% |  |
| CC(C)[C@H](NC(=O)[C@@H]1Cc2ccccc2CN1C(=O)[C@@H](NC(=O)c1cccnc1)C(C)C)C(=O)c1nnc(C(C)(C)C)o1 | 14.2 mg/kg |  | Ki [3]: 1.66 nM |
| CC(C)[C@H](NC(=O)Cn1c(-c2ccccc2)nccc1=O)C(=O)c1nnc(C2(C)CC2)o1 | 6.6 mg/kg |  |  |
| CC(C)c1nnc(C(=O)[C@@H](NC(=O)Cn2c(-c3ccc(F)cc3)ncc(N)c2=O)C(C)C)o1 |  |  | inhibition in vivo at 30 mg/kg [4]: 79% |
| CC(C)[C@H](NC(=O)Cn1c(-c2ccc(F)cc2)nccc1=O)C(=O)c1nnc(C2(C)CC2)o1 | 5.5 mg/kg |  |  |
| CC(C)[C@H](NC(=O)COc1cccc(-c2ccccc2)n1)C(=O)c1nnc(C(C)(C)C)o1 |  | 28% | Ki [3]: 4280 nM |
| CC(C)[C@H](NC(=O)[C@@H]1Cc2ccccc2N1C(=O)c1c[nH]cn1)C(=O)c1nnc(C(C)(C)C)o1 |  | 81% | Ki [3]: 79.7 nM |

Reference: ChEMBL document CHEMBL1134847, “Development of orally active nonpeptidic inhibitors of human neutrophil elastase” (J Med Chem, 2001)
